Measurements from ChEMBL document CHEMBL1146203, “Acridone-based inhibitors of inosine 5'-monophosphate dehydrogenase: discovery and SAR leading to the identification of N-(2-(6-(4-ethylpiperazin-1-yl)pyridin-3-yl)propan-2-yl)-2- fluoro-9-oxo-9,10-dihydroacridine-3-carboxamide (BMS-566419)” (J Med Chem, 2007).
Activity calls are given as the source filed them. The calls are words filed in the database; no cut-off is given here.

Key:
[1] = biological target: Inosine-5'-monophosphate dehydrogenase 2 (Homo sapiens, UniProt P12268); experiment: Inhibition of human IMPDH2
PBMC = experiment: Inhibition of T cell proliferation in PBMC cells; format: functional, cell-based; conditions: Homo sapiens
In short: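 Human PBMCs isolated from heparinized whole blood by density gradient and plated at 5 × 10^4 cells/well in RPMI 1640 with 10% FBS. Stimulated with anti-CD3 OKT3 (200 ng/mL) plus soluble anti-CD28 (1 µg/mL). Compounds tested in triplicate from 3.3 µM in 3-fold dilutions with 0.5% DMSO for 72 h.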

CCRF-CEM = experiment: Inhibition of CEM cell proliferation; format: functional, cell-based; conditions: Homo sapiens
In short: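 Human CEM T-lymphoblasts grown in RPMI 1640 with 10% heat-inactivated FBS and penicillin/streptomycin. Seeded at 3000 cells/well with 0.5% DMSO; compounds tested in triplicate from 10 µM top concentration in 3-fold dilutions.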

Rattus norvegicus [2] = experiment: Efficacy against Freund's complete adjuvant-induced arthritis in Lewis rat assessed as inhibition of paw swelling at 15 mg/kg, po after 21 days; format: functional, organism-based; set-up: dose 15 mg/kg
In short: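 Adjuvant arthritis induced by subcutaneous Freund's complete adjuvant at the tail base in male Lewis rats. Oral dosing once daily for 21 days from day 0, vehicle 60% PEG400/40% 0.01 N HCl, 8 rats per group. Hind paw volume measured by plethysmometry at baseline and over three weeks; increase above baseline calculated; Student's t test against the vehicle group.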

[3] = Therapeutic index for gastrointestinal toxicity in Lewis rat adjuvant arthritis model; conditions: read-out: TI
In short: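 GI therapeutic index in the rat adjuvant arthritis model, calculated as the ratio of exposure (AUC) at the maximum tolerated dose for GI toxicity to the AUC at the lowest efficacious dose.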

Rattus norvegicus [4] = organism: Rattus norvegicus; experiment: Gastrointestinal toxicity in Lewis rat adjuvant arthritis model; format: organism-based; conditions: in vivo
In short: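 Lewis rats in the adjuvant arthritis setting were given escalating oral daily doses for up to 14 days. Animals were monitored for diarrhea and weight loss, with gross examination and histopathology (crypt cell necrosis) used to define the maximum tolerated dose for GI toxicity.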

Cytochrome P450 1A2 = biological target: T1, Cytochrome P450 1A2 (Homo sapiens, UniProt P05177); experiment: Inhibition of CYP1A2; format: ADME
T1 sequence (P05177 whole entry): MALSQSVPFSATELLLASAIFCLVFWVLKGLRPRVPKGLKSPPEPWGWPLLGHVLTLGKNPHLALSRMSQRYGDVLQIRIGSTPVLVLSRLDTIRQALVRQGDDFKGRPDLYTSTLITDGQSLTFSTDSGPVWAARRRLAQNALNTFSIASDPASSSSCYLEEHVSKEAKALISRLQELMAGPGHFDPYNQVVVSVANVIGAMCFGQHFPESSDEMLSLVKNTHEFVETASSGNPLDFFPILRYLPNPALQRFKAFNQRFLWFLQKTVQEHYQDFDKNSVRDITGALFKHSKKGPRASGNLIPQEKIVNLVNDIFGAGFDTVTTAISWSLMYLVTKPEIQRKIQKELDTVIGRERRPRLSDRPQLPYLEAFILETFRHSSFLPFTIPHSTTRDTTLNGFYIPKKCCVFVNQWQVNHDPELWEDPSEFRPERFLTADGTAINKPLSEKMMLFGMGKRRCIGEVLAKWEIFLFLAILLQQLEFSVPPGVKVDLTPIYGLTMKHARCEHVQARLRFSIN
In short: (§1)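 Inhibition measured against isolated CYP enzymes.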

[5] = Cmax in rat at 10 mg/kg, po; format: ADME, organism-based; set-up: dose 10 mg/kg, route oral; conditions: in vivo
In short: (§2)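 Rat and cynomolgus monkey PK: oral dose 10 mg/kg and iv dose 2 mg/kg; oral vehicle 60% PEG400/40% HCl at pH 3. Cmax, Tmax and AUC taken from the oral arm; T1/2, MRT, Cl and Vss from the iv arm; Fpo calculated. Values are the mean ± SD of three animals.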

Rattus norvegicus [6] = experiment: Efficacy against Freund's complete adjuvant-induced arthritis in Lewis rat assessed as inhibition of paw swelling at 10 mg/kg, po after 21 days; format: functional, organism-based; set-up: dose 10 mg/kg
In short: (§3)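 Male Lewis rats; arthritis induced by subcutaneous Freund's complete adjuvant at the tail base. Oral dosing once daily for 21 days from day 0, in 60% PEG400/40% 0.01 N HCl vehicle; 8 rats per group. Hind paw volume was measured by plethysmometry at baseline and over three weeks, and the increase above baseline was calculated. Groups were compared with vehicle by Student's t test.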

[7] = Clearance in rats at 2 mg/kg, iv; format: ADME, organism-based; set-up: dose 2 mg/kg, route intravenous; conditions: rat, in vivo; in short: as §2
Rattus norvegicus [8] = experiment: Efficacy against Freund's complete adjuvant-induced arthritis in Lewis rat assessed as inhibition of paw swelling at 25 mg/kg, po after 21 days; format: functional, organism-based; set-up: dose 25 mg/kg; in short: as §3
Rattus norvegicus [9] = experiment: Efficacy against Freund's complete adjuvant-induced arthritis in Lewis rat assessed as inhibition of paw swelling at 50 mg/kg, po after 21 days; format: functional, organism-based; set-up: dose 50 mg/kg; in short: as §3
[10] = AUC in rat at 10 mg/kg, po; format: ADME, organism-based; set-up: dose 10 mg/kg, route oral; conditions: plasma; in short: as §2
[11] = Cmax in cynomolgus monkey at 10 mg/kg, po; format: ADME, organism-based, Macaca fascicularis; set-up: dose 10 mg/kg, route oral; conditions: in vivo; in short: as §2
[12] = Mean residence time in cynomolgus monkey at 2 mg/kg, iv; format: ADME, organism-based, Macaca fascicularis; set-up: dose 2 mg/kg, route intravenous; conditions: in vivo; in short: as §2
[13] = Volume of distribution at steady state in rat at 2 mg/kg, iv; format: ADME, organism-based; set-up: dose 2 mg/kg, route intravenous; conditions: in vivo, read-out: Vdss; in short: as §2
[14] = Bioavailability in rat at 10 mg/kg, po; format: ADME, organism-based; conditions: in vivo; in short: as §2
Cytochrome P450 2C9 = Cytochrome P450 2C9 (Homo sapiens, UniProt P11712); experiment: Inhibition of CYP2C9; format: ADME; in short: as §1
Cytochrome P450 2D6 = Cytochrome P450 2D6 (Homo sapiens, UniProt P10635); experiment: Inhibition of CYP2D6; format: ADME; in short: as §1
[15] = Lipophilicity, log P of the compound; format: physicochemical; conditions: octanol/water
[16] = AUC in cynomolgus monkey at 10 mg/kg, po; format: ADME, organism-based, Macaca fascicularis; set-up: dose 10 mg/kg, route oral; conditions: plasma; in short: as §2
[17] = Bioavailability in cynomolgus monkey at 10 mg/kg, po; conditions: in vivo
[18] = Volume of distribution at steady state in cynomolgus monkey at 2 mg/kg, iv; format: ADME, organism-based, Macaca fascicularis; set-up: dose 2 mg/kg, route intravenous; conditions: in vivo, read-out: Vdss; in short: as §2
[19] = Mean residence time in rat at 2 mg/kg, iv; format: ADME, organism-based; set-up: dose 2 mg/kg, route intravenous; conditions: in vivo; in short: as §2
Cytochrome P450 3A4 = Cytochrome P450 3A4 (Homo sapiens, UniProt P08684); experiment: Inhibition of CYP3A4; format: ADME; in short: as §1
[20] = Half life in cynomolgus monkey at 2 mg/kg, iv; format: ADME, organism-based, Macaca fascicularis; set-up: dose 2 mg/kg, route intravenous; conditions: in vivo; in short: as §2
Serum = experiment: Protein binding in serum; format: ADME, cell-free; conditions: human
[21] = Clearance in cynomolgus monkey at 2 mg/kg, iv; format: ADME, organism-based, Macaca fascicularis; set-up: dose 2 mg/kg, route intravenous; conditions: in vivo; in short: as §2
Rattus norvegicus [22] = experiment: Tmax in rat at 10 mg/kg, po; format: ADME, organism-based; set-up: dose 10 mg/kg, route oral; conditions: in vivo; in short: as §2
[23] = Half life in rat at 2 mg/kg, iv; format: ADME, organism-based; set-up: dose 2 mg/kg, route intravenous; conditions: in vivo; in short: as §2
[24] = Permeability across Caco-2 cells; format: ADME, cell-based; conditions: human, read-out: permeability
Cytochrome P450 2C19 = Cytochrome P450 2C19 (Homo sapiens, UniProt P33261); experiment: Inhibition of CYP2C19; format: ADME; in short: as §1
Chain of Cytochrome P450 2C19 (P33261 whole entry): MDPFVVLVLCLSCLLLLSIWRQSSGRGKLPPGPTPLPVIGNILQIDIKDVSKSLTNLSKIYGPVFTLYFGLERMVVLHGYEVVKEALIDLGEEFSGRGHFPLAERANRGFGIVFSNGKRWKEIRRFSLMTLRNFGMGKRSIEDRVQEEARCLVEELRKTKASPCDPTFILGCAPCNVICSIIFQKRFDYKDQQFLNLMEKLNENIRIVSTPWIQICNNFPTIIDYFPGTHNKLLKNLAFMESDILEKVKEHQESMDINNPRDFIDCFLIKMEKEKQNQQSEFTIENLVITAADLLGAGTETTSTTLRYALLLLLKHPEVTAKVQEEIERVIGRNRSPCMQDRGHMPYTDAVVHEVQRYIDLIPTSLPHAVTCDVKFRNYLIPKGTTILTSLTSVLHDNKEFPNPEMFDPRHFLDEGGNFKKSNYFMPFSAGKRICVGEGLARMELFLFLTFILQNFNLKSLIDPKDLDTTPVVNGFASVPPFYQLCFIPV

Chain of Cytochrome P450 2C9 (P11712 whole entry): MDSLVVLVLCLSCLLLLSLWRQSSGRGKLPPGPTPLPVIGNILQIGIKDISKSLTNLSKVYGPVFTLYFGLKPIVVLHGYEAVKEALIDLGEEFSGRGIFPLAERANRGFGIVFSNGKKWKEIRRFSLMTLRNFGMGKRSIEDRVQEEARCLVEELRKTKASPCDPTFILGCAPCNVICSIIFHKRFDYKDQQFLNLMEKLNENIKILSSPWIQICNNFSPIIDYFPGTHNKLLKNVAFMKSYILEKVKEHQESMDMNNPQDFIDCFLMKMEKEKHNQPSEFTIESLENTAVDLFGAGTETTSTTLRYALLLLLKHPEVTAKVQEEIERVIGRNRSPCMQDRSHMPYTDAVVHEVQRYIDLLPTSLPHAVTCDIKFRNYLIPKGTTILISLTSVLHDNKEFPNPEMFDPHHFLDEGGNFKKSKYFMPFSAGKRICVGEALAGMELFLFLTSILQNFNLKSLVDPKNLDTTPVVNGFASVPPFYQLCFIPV
Chain of Cytochrome P450 3A4 (P08684 whole entry): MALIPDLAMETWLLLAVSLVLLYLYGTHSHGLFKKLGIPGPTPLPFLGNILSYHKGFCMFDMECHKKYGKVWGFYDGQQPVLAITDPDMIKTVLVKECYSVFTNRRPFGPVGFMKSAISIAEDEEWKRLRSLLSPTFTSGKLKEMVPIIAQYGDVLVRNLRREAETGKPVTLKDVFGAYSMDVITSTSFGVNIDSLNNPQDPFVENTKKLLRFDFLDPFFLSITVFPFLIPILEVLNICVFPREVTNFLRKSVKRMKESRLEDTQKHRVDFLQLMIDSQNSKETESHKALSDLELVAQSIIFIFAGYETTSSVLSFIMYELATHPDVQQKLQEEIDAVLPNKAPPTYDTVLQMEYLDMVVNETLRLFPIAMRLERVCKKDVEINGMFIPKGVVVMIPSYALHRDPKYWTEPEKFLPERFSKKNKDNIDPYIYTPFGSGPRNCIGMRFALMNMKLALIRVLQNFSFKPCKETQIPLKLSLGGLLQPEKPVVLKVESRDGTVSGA
Chain of Cytochrome P450 2D6 (P10635 whole entry): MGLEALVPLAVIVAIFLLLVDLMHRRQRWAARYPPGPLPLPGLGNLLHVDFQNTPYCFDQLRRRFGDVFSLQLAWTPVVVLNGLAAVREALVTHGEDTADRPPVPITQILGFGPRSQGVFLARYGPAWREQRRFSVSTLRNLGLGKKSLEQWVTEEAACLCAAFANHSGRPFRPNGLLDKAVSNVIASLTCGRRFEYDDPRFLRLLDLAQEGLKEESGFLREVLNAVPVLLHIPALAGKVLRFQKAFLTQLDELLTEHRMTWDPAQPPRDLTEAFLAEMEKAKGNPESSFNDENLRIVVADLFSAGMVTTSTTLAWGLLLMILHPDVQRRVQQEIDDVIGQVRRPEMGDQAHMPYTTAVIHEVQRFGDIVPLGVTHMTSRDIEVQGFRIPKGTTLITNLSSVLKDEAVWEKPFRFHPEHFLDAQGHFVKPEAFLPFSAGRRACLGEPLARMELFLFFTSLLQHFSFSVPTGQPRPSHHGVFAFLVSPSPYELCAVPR

CC(C)(NC(=O)c1cc2[nH]c3ccccc3c(=O)c2cc1F)c1ccccc1
IC50 [1]: 11 nM
IC50 (PBMC): 220 nM
IC50 (CCRF-CEM): 830 nM

CC(C)(NC(=O)c1cc2[nH]c3ccccc3c(=O)c2cc1F)c1ccc(N2CCOCC2)nc1
IC50 [1]: 20 nM
IC50 (PBMC): 210 nM
IC50 (CCRF-CEM): 660 nM

CC(C)(NC(=O)c1cc2[nH]c3ccccc3c(=O)c2cc1F)c1cnc2c(c1)OCCN2
IC50 [1]: 17 nM
IC50 (PBMC): 320 nM
IC50 (CCRF-CEM): 920 nM

COc1c(C)c2c(c(O)c1C/C=C(\C)CCC(=O)OCCN1CCOCC1)C(=O)OC2 [MYCOPHENOLATE MOFETIL]
Activity (Rattus norvegicus [2]): Active
selectivity ratio [3]: 6.9
Activity (Rattus norvegicus [4]): Active

CC(C)(NC(=O)c1ccc2c(=O)c3ccccc3[nH]c2c1)c1cccnc1
IC50 [1]: 42 nM
IC50 (PBMC): 590 nM
IC50 (CCRF-CEM): 2200 nM

CCN1CCN(c2ccc(C(C)(C)NC(=O)c3cc4[nH]c5ccccc5c(=O)c4cc3F)cn2)CC1
IC50 (Cytochrome P450 1A2): > 20000 nM
Cmax [5]: 0.41 µM
Activity (Rattus norvegicus [6]): Active
clearance [7]: 29 mL/min/kg
Activity (Rattus norvegicus [8]): Active
Activity (Rattus norvegicus [9]): Active
AUC [10]: 5.2 µM·h
Cmax [11]: 26 µM
IC50 [1]: 17 nM
MRT [12]: 5.5 h
Vd [13]: 7.4 L/kg
bioavailability [14]: 43%
IC50 (Cytochrome P450 2C9): > 20000 nM
IC50 (Cytochrome P450 2D6): > 20000 nM
logP [15]: 2.5
AUC [16]: 102 µM·h
bioavailability [17]: 88%
IC50 (PBMC): 220 nM
Vd [18]: 1.1 L/kg
MRT [19]: 4.4 h
IC50 (Cytochrome P450 3A4): 13000 nM
half-life [20]: 4 h
Activity (Serum): 92%
clearance [21]: 3.4 mL/min/kg
Tmax (Rattus norvegicus [22]): 4 h
half-life [23]: 3.6 h
IC50 (CCRF-CEM): 770 nM
Papp [24]: 32 ×10⁻⁶ cm/s
IC50 (Cytochrome P450 2C19): 19000 nM

CC(C)(NC(=O)c1cc2[nH]c3ccccc3c(=O)c2cc1F)c1ccc(S(C)(=O)=O)cc1
IC50 [1]: 12 nM
IC50 (PBMC): 170 nM
IC50 (CCRF-CEM): 480 nM

CN(C)CCOc1ccc(C(C)(C)NC(=O)c2cc3[nH]c4ccccc4c(=O)c3cc2F)cc1
IC50 [1]: 20 nM
IC50 (PBMC): 210 nM
IC50 (CCRF-CEM): 560 nM

CC(C)(NC(=O)c1ccc2c(=O)c3ccccc3[nH]c2c1)c1ccncc1
IC50 [1]: 53 nM
IC50 (PBMC): 630 nM
IC50 (CCRF-CEM): 2300 nM

CN(C)c1ccc(C(C)(C)NC(=O)c2cc3[nH]c4ccccc4c(=O)c3cc2F)cn1
IC50 [1]: 22 nM
IC50 (PBMC): 340 nM
IC50 (CCRF-CEM): 850 nM

CN(C)c1cc(C(C)(C)NC(=O)c2cc3[nH]c4ccccc4c(=O)c3cc2F)ccn1
IC50 [1]: 14 nM
IC50 (PBMC): 220 nM
IC50 (CCRF-CEM): 640 nM

CC(C)(C)NC(=O)c1ccc2c(=O)c3ccccc3[nH]c2c1
IC50 [1]: 59 nM
IC50 (CCRF-CEM): 3300 nM

COc1cc(C(C)(C)NC(=O)c2cc3[nH]c4ccccc4c(=O)c3cc2F)cnc1N1CCOCC1
IC50 [1]: 20 nM
IC50 (PBMC): 320 nM
IC50 (CCRF-CEM): 810 nM
